Drawing on ChEMBL document CHEMBL1152868, “Activation of aldehyde dehydrogenase-2 reduces ischemic damage to the heart” (Science, 2008), this text covers Activity and fold change (FC) for 5 compounds.

Series [1] relates to Rattus norvegicus. Description: Cardiac protection in Wistar rat assessed as decrease in infarct size at 5 ug/min/kg for 13 hrs prolonged treatment terminated 3 hrs before ischemia. The format is functional. On the set-up: scale not given: the % may be the effect or the level left.
The target in series [2] is T1, Aldehyde dehydrogenase, mitochondrial (Homo sapiens) (UniProt P05091).
T1 sequence (whole entry): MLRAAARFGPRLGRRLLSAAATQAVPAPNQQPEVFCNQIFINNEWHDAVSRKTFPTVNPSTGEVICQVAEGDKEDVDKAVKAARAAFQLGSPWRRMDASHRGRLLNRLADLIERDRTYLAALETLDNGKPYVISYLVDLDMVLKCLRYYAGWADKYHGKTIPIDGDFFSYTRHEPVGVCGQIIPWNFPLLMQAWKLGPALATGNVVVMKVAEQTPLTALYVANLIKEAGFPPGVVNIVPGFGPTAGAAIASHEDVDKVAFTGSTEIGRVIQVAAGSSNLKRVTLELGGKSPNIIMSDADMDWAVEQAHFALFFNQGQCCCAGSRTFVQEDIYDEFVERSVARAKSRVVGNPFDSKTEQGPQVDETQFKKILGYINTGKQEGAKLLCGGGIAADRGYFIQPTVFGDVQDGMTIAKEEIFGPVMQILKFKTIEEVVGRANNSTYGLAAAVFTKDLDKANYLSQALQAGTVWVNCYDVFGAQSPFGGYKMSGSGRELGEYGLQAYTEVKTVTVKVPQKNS
The experiment in a line: Activation of wild type human recombinant ALDH2*1 expressed Escherichia coli BL21 cells at 10 uM relative to control.

Series [3] deals with BL21. Description: Activation of human recombinant ALDH2*2 E487K mutant expressed Escherichia coli BL21 cells at 10 uM relative to control.
Series [4] deals with Rattus norvegicus. Description: Toxicity in Wistar rat assessed as histopathology at 6 mg/kg/day for 1 week. The format is organism-based. The conditions noted are these: in vivo, 168 h.
Series [5] deals with T2, Aldehyde dehydrogenase X, mitochondrial (Homo sapiens) (UniProt P30837).
T2 sequence (whole entry): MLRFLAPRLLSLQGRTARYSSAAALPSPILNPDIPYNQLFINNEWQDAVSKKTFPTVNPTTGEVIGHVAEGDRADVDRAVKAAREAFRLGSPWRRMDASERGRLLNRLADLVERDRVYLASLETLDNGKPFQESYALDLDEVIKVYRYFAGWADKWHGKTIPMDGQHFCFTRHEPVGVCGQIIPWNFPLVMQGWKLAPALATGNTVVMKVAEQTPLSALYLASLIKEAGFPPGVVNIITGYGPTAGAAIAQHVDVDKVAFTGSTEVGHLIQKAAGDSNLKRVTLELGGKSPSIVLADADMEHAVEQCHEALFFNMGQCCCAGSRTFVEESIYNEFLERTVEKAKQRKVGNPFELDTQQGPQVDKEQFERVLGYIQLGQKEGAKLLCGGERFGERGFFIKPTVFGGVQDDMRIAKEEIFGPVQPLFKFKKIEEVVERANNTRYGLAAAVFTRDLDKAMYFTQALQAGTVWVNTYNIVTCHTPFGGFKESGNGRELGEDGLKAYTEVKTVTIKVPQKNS
The experiment in a line: Effect on human recombinant his-tagged mitochondrial ALDH5 activity expressed in Escherichia coli BL21 cells at 100 uM.

Series [6] has as its target T1, Aldehyde dehydrogenase, mitochondrial (Homo sapiens). Description: Activation of human ALDH2 assessed as phosphorylated enzyme at 20 uM in presence of rat PKCepsilon by spectrophotometry.
Series [7] concerns Rattus norvegicus. The experiment in a line: Induction of cell-stress in Wistar rat heart assessed as JNK activation at 8.5 mg/kg after ischemia followed by reperfusion by occluding left anterior descending coronary artery ligation for 35 mins by Western blot analysis. The class given is functional, organism-based. On the set-up: dose 8.5 mg/kg. In short, it runs like this:
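In vivo rat model: 8.5 mg/kg given into the left ventricle five minutes before 35 min ischemia, followed by 60 min reperfusion.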
On the technique in general: A western blot detects proteins with antibodies after separation by electrophoresis.

Series [8] has as its system BL21. Description: Increase in human recombinant ALDH2*1/*2 E487K mutant heterotetramer activity expressed in Escherichia coli BL21 cells using wild type and mutant allele. In short, it runs like this: (§1)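 Recombinant human ALDH2 proteins (wild type, heterozygous and homozygous mutant forms), 20μg each, assayed for enzymatic activity with 100 μM activator present; activity expressed as percent of untreated control; n=3.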

Series [9] in a line: Effect on alcohol dehydrogenase 1 activity at 100 uM.
In series [10] the test system is Rattus norvegicus. The experiment in a line: Reduction of cardiac damage in acute myocardial infarction Wistar rat model assessed as decrease in infarct size at 8.5 mg/kg treated before left anterior descending coronary artery ligation measured after 35 mins of ischemia followed by 60 mins reperfusion by TTC staining. The format is functional, Myocardium. Set-up: scale not given: the % may be the effect or the level left. In short, it runs like this: (§2)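 In vivo: 8.5 mg/kg injected into left ventricle five minutes before ischemia; 35 min ischemia then 60 min reperfusion; infarct size of left ventricular free wall expressed as percent, n=7.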

In series [11] the target is T3, Aldehyde dehydrogenase 1A1 (Homo sapiens) (UniProt P00352).
T3 sequence (whole entry): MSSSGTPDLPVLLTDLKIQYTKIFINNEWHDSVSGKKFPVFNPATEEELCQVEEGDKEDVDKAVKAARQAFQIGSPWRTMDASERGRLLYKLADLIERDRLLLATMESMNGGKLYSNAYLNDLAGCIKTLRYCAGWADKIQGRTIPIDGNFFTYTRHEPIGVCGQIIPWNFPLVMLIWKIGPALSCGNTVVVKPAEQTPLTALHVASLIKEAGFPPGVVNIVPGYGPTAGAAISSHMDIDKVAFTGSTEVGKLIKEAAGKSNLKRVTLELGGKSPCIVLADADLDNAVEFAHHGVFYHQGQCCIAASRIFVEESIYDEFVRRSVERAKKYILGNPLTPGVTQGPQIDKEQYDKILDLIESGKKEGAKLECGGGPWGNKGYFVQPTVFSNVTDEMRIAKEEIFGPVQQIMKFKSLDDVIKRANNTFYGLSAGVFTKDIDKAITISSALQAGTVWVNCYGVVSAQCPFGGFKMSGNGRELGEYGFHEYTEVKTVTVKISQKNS
The experiment in a line: Effect on human recombinant his-tagged cytosolic ALDH1A1 activity expressed in Escherichia coli BL21 cells at 100 uM.

The subject of series [12] is Rattus norvegicus. The experiment in a line: Toxicity in Wistar rat assessed as blood parameters at 6 mg/kg/day for 1 week. The format is organism-based. The conditions noted are these: in vivo, 168 h.
In series [13] the target is T1, Aldehyde dehydrogenase, mitochondrial (Homo sapiens). Description: Activation of human ALDH2 assessed as phosphorylated enzyme at 20 uM in absence of rat PKCepsilon by spectrophotometry.
In series [14] the test system is Heart. The experiment in a line: Ex vivo cardiac protection in Langendorff perfused Wistar rat heart assessed decrease in myocardial infarct size at 20 uM treated […] ischemia followed by 60 mins reperfusion by TTC staining. The class given is functional. On the set-up: scale not given: the % may be the effect or the level left. In short, it runs like this:
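Langendorff-perfused rat hearts pretreated 10 min with 20 μM drug or vehicle, then 35 min ischemia and 60 min reperfusion. Infarct size assessed by TTC staining of cross-sectional slices; n=7 hearts per group.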

In series [15] the test system is BL21. The experiment in a line: Increase in human recombinant ALDH2*2 E487K mutant activity expressed in Escherichia coli BL21 cells. In short, it runs like this: as §1
The subject of series [16] is Rattus norvegicus. Description: Induction of cell-stress in Wistar rat heart assessed as JNK activation at 8.5 mg/kg after 5 mind by Western blot analysis. The format is functional, organism-based. Set-up: dose 8.5 mg/kg.
The target of series [17] is T1, Aldehyde dehydrogenase, mitochondrial (Homo sapiens). Description: Increase in wild type human recombinant ALDH2*1/*1 homotetramer activity expressed in Escherichia coli BL21 cells using wild type allele relative to basal activity. A digest of the protocol:
as §1

The test system of series [18] is Heart. Description: Ex vivo cardiac protection in Langendorff perfused Wistar rat heart assessed decrease of CPK release at 20 uM treated 35 mins before ischemia followed by 60 mins reperfusion. The format is functional. On the set-up: scale not given: the % may be the effect or the level left.
Series [19] deals with Rattus norvegicus. The experiment in a line: Reduction of cardiac damage in acute myocardial infarction Wistar rat model assessed as decrease in myocardial infarction at 8.5 mg/kg treated 5 mins before ischemia by TTC staining. The format is functional, Myocardium. On the set-up: scale not given: the % may be the effect or the level left. In short, it runs like this:
as §2

Series [20] relates to Heart. The experiment in a line: Cardiac protection in Langendorff perfused ischemic Wistar rat heart assessed as reduction of infarct size at 1 uM for 10 mins by TTC staining. The class given is functional. On the set-up: scale not given: the % may be the effect or the level left.
The target of series [21] is T4, Aldehyde dehydrogenase, mitochondrial (Rattus norvegicus) (UniProt P11884).
T4 sequence (whole entry): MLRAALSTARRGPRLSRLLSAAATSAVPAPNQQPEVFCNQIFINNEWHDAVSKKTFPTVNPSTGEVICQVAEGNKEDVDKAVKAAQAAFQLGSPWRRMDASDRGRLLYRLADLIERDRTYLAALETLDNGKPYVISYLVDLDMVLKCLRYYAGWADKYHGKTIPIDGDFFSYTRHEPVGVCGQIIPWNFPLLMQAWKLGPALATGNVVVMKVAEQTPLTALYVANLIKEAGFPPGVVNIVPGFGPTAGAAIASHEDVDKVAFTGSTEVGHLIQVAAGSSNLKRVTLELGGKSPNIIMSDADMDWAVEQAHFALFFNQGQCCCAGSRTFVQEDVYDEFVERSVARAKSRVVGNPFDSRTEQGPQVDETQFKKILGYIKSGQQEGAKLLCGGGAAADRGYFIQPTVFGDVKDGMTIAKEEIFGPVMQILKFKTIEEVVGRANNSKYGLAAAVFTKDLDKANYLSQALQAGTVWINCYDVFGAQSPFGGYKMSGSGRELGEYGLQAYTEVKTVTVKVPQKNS
Description: Induction of ALDH2 activity in langendorff perfused ischemic Wistar rat heart homogenate assessed as NADH level in per mg of protein at 1 uM after 10 mins by spectrophotometry. The class given is tissue-based. A digest of the protocol:
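Rat hearts on a Langendorff apparatus perfused with oxygenated Krebs-Henseleit buffer containing 1μM εPKC agonist peptide for 10 min, then subjected to ischemia; ALDH activity measured in heart homogenates.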

Active and inactive are the calls of the source. The rule behind the calls is not given here.

Consider `O=[N+]([O-])OCC(CO[N+](=O)[O-])O[N+](=O)[O-]` [NITROGLYCERIN], for which the Activity in series [1] is listed as 33%.
In the case of `O=C(NCc1ccc2c(c1)OCO2)c1c(F)cccc1F`, the figures for the Activity in [2] and in series [3] were 41% and 330%, respectively.
`O=C(NCc1ccc2c(c1)OCO2)c1c(Cl)cccc1Cl`: the Activity result in series [4] was “Non-toxic”; in series [2] it was 65%; in series [3], 900%; in series [6], 100%; in series [10] it was 43%; in series [12], “Non-toxic”. Moreover, the Activity in series [13] was found to be 90%; in [14], 26%; in series [18], 24%; in series [19], 60%. The result in [5], in series [7], in [9], in [11] and in series [16] was inactive. Besides, the figures for the fold change (FC) in series [8], in series [15] and in [17] were 2.2, 11 and 2.1, respectively.
Take `O=C(NCc1ccc2c(c1)OCO2)c1ccccc1Br`: the results for the Activity in series [2] and in series [3] were 56% and 550%, respectively.
In the case of H-HDAPIGYD-OH, the Activity in [20] was 23%; in [21], 3.2 µmol/min.
